One data set is described as follows: hPPB. It is filed as in vitro ADME. The settings on record: human.
A further data set is described as follows: Rat pharmacokinetics. It is filed as in vivo, Sprague Dawley rats. The note with it: Sprague Dawley, plasma. In a few lines:
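Sprague Dawley rats (N = 3) were dosed i.v. at 1 mpk in 70% PEG or by oral gavage as a methylcellulose suspension. Serial blood samples were anticoagulated and centrifuged to plasma. Parent compound was quantified in plasma, and PK parameters were calculated by noncompartmental analysis.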

The next data set can be described thus: Caco-2 permeability. It is filed as in vitro ADME. The settings on record: human, Caco-2, pH 7.4. In a few lines: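 Caco-2 cells were seeded at 80,000 cells/cm2 on polycarbonate Transwell filters and grown 21–25 days. Monolayers were pre-equilibrated with HBSS pH 7.4 for 30 min at 37 °C. Dosing solution was 50 mM nominal in HBSS, stirred overnight at room temperature, filtered and added apically (A/B) or basolaterally (B/A). Receiver sampled at 15–150 min, in duplicate. Papp (cm/s) by LC/MS/MS.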

The nature of a further data set: PAMPA permeability. The format is in vitro ADME.
The target of data set [1] is catalytic domain of recombinant human MMP-8 (Homo sapiens, UniProt P22894). Put plainly: MMP-8 biochemical assay. In a few lines: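 FRET cleavage assay with 2 nM recombinant human MMP-8 catalytic domain and 2 μM quenched FRET peptide substrate. Incubated 30 min at 28 °C/80% humidity; fluorescence read at ex 485/em 535 nm.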
Chain of catalytic domain of recombinant human MMP-8 (P22894 100-262 limits assumed): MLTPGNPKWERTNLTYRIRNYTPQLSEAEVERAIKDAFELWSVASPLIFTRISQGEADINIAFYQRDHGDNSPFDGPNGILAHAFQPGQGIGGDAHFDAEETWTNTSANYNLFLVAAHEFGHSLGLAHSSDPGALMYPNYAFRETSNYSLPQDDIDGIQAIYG
Data set [2] relates to collagen antibody-induced arthritis. In words: Murine collagen antibody-induced arthritis. It is filed as in vivo, female B10.RIII mice. The settings on record: 100 mg/kg twice daily oral gavage from day 4, day 14. In a few lines:
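Female B10.RIII mice, 8–10 weeks old, received 2 mg anti-collagen II monoclonal antibody cocktail i.p., then 37.5 μg LPS i.p. 3 days later. From day 4, compounds or vehicle (1% CMC, 0.015% Tween 80, 10 mL/kg) were given by oral gavage twice daily. Each limb was scored visually daily, days 3–14, and group mean computed. Body weight recorded every other day.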

The target of data set [3] is catalytic domain of human MMP13 (Homo sapiens, UniProt P45452). Put plainly: Biochemical MMP-13 FRET assay. The settings on record: vs compound 13.

What is called half-life is the time in which the quantity being followed falls by half. A high value points to slow loss. As a reminder, the Papp A→B is the apparent permeability from the apical to the basolateral side of a cell layer. Read a high Papp A→B as ready permeation. The term Papp B→A denotes how fast a substance crosses the layer from the basolateral side. As usually defined, the Papp is the rate of passage across a membrane or cell layer, normalised by area and donor concentration. Read a low Papp as poor permeation. As a reminder, the IC50 is the concentration needed to halve the response being measured. For `Cc1noc(-c2cc3cc(-c4nc(C(=O)NCc5ccncc5)[nH]c4C)ccc3[nH]2)n1` [Compound 17, 4-Methyl-5-[2-(3-methyl-[1,2,4]oxadiazol-5-yl)-1H-indol-5-yl]-1H-imidazole-2-carboxylic Acid (Pyridin-4-ylmethyl)-amide], the “hPPB (% bound)” value in “hPPB” was found to be 93 % bound. Further, in the data set “Rat pharmacokinetics”, the half-life was 0.9 h. In “Caco-2 permeability”, this compound came in with a Papp A→B at 150 min, 50 mM of 3.5 ×10⁻⁶ cm/s and a basolateral-to-apical permeability (Papp B→A) at 150 min, 50 mM of 9 ×10⁻⁶ cm/s. Also, the Papp in the data set “PAMPA permeability” is 29 ×10⁻⁶ cm/s. Moreover, the IC50 in data set [1] is 3.1 µM. The “overall mean arthritic score vs vehicle control” value in data set [2] is “significantly reduced”.
For the compound `CCNC(=O)c1nc(-c2ccc3[nH]c(-c4nc(C)no4)cc3c2)c(C)[nH]1` [Compound 15, 4-Methyl-5-[2-(3-methyl-[1,2,4]oxadiazol-5-yl)-1H-indol-5-yl]-1H-imidazole-2-carboxylic Acid Ethylamide], in the data set “Rat pharmacokinetics”, the half-life was 1.8 h.
Turning to `Cc1noc(-c2cc3cc(-c4[nH]c(C(=O)NCc5ccccc5)nc4C)ccc3[nH]2)n1` [Compound 21, 4-Methyl-5-[2-(3-methyl-[1,2,4]oxadiazol-5-yl)-1H-indol-5-yl]-1H-imidazole-2-carboxylic Acid Benzylamide], the “loss of potency relative to 13” value in data set [3] is 10 fold.

Values taken from publication PMC8319936 (ACS Omega, 2021).
